Data taken from ChEMBL document CHEMBL1649571, “In vitro activity of TR-700, the active ingredient of the antibacterial prodrug TR-701, a novel oxazolidinone antibacterial agent” (2009).

Key:
Assay type in all cases: functional
[1] = test system: Porphyromonas asaccharolytica; experiment: Antibacterial activity against Porphyromonas asaccharolytica by CLSI M11-A7 agar dilution method
Procedure, shortened: (§1)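 Recent (2005 to 2008) clinical isolates. Anaerobes grown 48 h in an anaerobic glove box, with inoculum suspensions made in prereduced broth inside the box. A Steers replicator stamped the inoculum onto drug-supplemented agar. After absorption, plates were incubated 48 h at 37°C, then removed from the box and the MIC read. QC strains were run against the CLSI ranges.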

Clostridium perfringens = experiment: Antibacterial activity against Clostridium perfringens by CLSI M11-A7 agar dilution method
Procedure, shortened: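 Reference agar dilution MIC on recent (2005–2008) clinical isolates. Cultures grown 48 h in an anaerobic glove box; inoculum suspended in prereduced broth inside the box and stamped by Steers replicator onto drug-supplemented agar. Plates incubated 48 h at 37°C before MIC reading. QC strains run alongside, required to fall within CLSI ranges.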

Phocaeicola vulgatus = experiment: Antibacterial activity against Bacteroides vulgatus by CLSI M11-A7 agar dilution method; procedure, shortened: as §1
Bacteroides fragilis = experiment: Antibacterial activity against Bacteroides fragilis by CLSI M11-A7 agar dilution method; procedure, shortened: as §1
Bacteroides ovatus = experiment: Antibacterial activity against Bacteroides ovatus by CLSI M11-A7 agar dilution method; procedure, shortened: as §1
Parvimonas micra = experiment: Antibacterial activity against Peptostreptococcus micros by CLSI M11-A7 agar dilution method; procedure, shortened: as §1
Prevotella sp. = experiment: Antibacterial activity against Prevotella sp. by CLSI M11-A7 agar dilution method; procedure, shortened: as §1
[2] = test system: Bacteroides thetaiotaomicron; experiment: Antibacterial activity against Bacteroides thetaiotaomicron by CLSI M11-A7 agar dilution method; procedure, shortened: as §1
[3] = test system: Peptostreptococcus anaerobius; experiment: Antibacterial activity against Peptostreptococcus anaerobius by CLSI M11-A7 agar dilution method; procedure, shortened: as §1
Streptococcus pyogenes = experiment: Antibacterial activity against Streptococcus pyogenes by CLSI M7-A7 broth microdilution broth microdilution method
Procedure, shortened: (§2)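 Reference broth microdilution MIC under aerobic conditions on recent (2005–2008) clinical isolates from U.S. and non-U.S. sites. QC strains run alongside, required to fall within published CLSI ranges.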

Streptococcus pneumoniae [4] = experiment: Antibacterial activity against penicillin-resistant Streptococcus pneumoniae by CLSI M7-A7 broth microdilution method; procedure, shortened: as §2
[5] = test system: Staphylococcus epidermidis; experiment: Antibacterial activity against methicillin-resistant Staphylococcus epidermidis by CLSI M7-A7 broth microdilution method; procedure, shortened: as §2
Staphylococcus aureus [6] = experiment: Antibacterial activity against methicillin-susceptible Staphylococcus aureus by CLSI M7-A7 broth microdilution method; procedure, shortened: as §2
Haemophilus influenzae = experiment: Antibacterial activity against Haemophilus influenzae by CLSI M7-A7 broth microdilution method
Procedure, shortened: (§3)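 Recent (2005 to 2008) clinical isolates from U.S. (80%) and non-U.S. (20%) sites. Aerobic MICs were determined by CLSI reference broth microdilution, with quality control strains checked against the published CLSI ranges.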

Enterococcus faecium [7] = experiment: Antibacterial activity against vancomycin-susceptible Enterococcus faecium by CLSI M7-A7 broth microdilution method; procedure, shortened: as §2
[8] = test system: Staphylococcus epidermidis; experiment: Antibacterial activity against methicillin-susceptible Staphylococcus epidermidis by CLSI M7-A7 broth microdilution method
Staphylococcus aureus [9] = experiment: Antibacterial activity against community-acquired methicillin-resistant Staphylococcus aureus by CLSI M7-A7 broth microdilution method; procedure, shortened: as §2
Staphylococcus aureus [10] = experiment: Antibacterial activity against methicillin-resistant Staphylococcus aureus by CLSI M7-A7 broth microdilution method; procedure, shortened: as §2
Enterococcus faecium [11] = experiment: Antibacterial activity against vancomycin-resistant Enterococcus faecium by CLSI M7-A7 broth microdilution method; procedure, shortened: as §2
Streptococcus pneumoniae [12] = experiment: Antibacterial activity against penicillin-intermediate Streptococcus pneumoniae by CLSI M7-A7 broth microdilution method; procedure, shortened: as §2
Enterococcus faecalis [13] = experiment: Antibacterial activity against vancomycin-resistant Enterococcus faecalis by CLSI M7-A7 broth microdilution method; procedure, shortened: as §2
Streptococcus agalactiae = experiment: Antibacterial activity against Streptococcus agalactiae by CLSI M7-A7 broth microdilution method; procedure, shortened: as §2
Enterococcus faecalis [14] = experiment: Antibacterial activity against vancomycin-susceptible Enterococcus faecalis by CLSI M7-A7 broth microdilution method; procedure, shortened: as §2
Streptococcus pneumoniae [15] = experiment: Antibacterial activity against penicillin-susceptible Streptococcus pneumoniae by CLSI M7-A7 broth microdilution method; procedure, shortened: as §2
Moraxella catarrhalis = experiment: Antibacterial activity against Moraxella catarrhalis by CLSI M7-A7 broth microdilution method; procedure, shortened: as §3

Cc1ncc([N+](=O)[O-])n1CCO [METRONIDAZOLE]
0.5 µg/mL: MIC50 (Prevotella sp.) | MIC50 [3]
0.25 µg/mL: MIC50 (Phocaeicola vulgatus) | MIC90 (Phocaeicola vulgatus)
≤ 0.06 µg/mL: MIC (Parvimonas micra) | MIC50 (Parvimonas micra)
> 32 µg/mL: MIC90 (Clostridium perfringens) | MIC90 (Parvimonas micra) | MIC90 (Prevotella sp.)
0.12 µg/mL: MIC50 (Bacteroides fragilis)
1 µg/mL: MIC50 [1] | MIC90 [1] | MIC50 (Clostridium perfringens) | MIC90 (Bacteroides fragilis) | MIC50 (Bacteroides ovatus) | MIC90 (Bacteroides ovatus) | MIC50 [2] | MIC90 [2] | MIC90 [3]

Cn1nnc(-c2ccc(-c3ccc(N4C[C@H](CO)OC4=O)cc3F)cn2)n1 [TEDIZOLID]
1 µg/mL: MIC90 (Enterococcus faecium [7]) | MIC50 (Prevotella sp.) | MIC90 (Enterococcus faecalis [14])
0.25 µg/mL: MIC50 (Streptococcus pyogenes) | MIC [1] | MIC50 [1] | MIC50 (Streptococcus pneumoniae [4]) | MIC90 (Streptococcus pneumoniae [4]) | MIC50 [5] | MIC50 [8] | MIC50 (Streptococcus pneumoniae [12]) | MIC90 (Streptococcus pneumoniae [12]) | MIC50 (Parvimonas micra) | MIC50 [3] | MIC50 (Streptococcus agalactiae) | MIC50 (Streptococcus pneumoniae [15]) | MIC90 (Streptococcus pneumoniae [15])
2 µg/mL: MIC90 (Clostridium perfringens) | MIC50 (Phocaeicola vulgatus) | MIC50 (Bacteroides ovatus) | MIC [2] | MIC50 [2] | MIC90 [2] | MIC50 (Moraxella catarrhalis)
8 µg/mL: MIC50 (Haemophilus influenzae) | MIC90 (Bacteroides ovatus)
0.5 µg/mL: MIC90 (Streptococcus pyogenes) | MIC90 [1] | MIC50 (Clostridium perfringens) | MIC90 [5] | MIC50 (Staphylococcus aureus [6]) | MIC90 (Staphylococcus aureus [6]) | MIC50 (Enterococcus faecium [7]) | MIC90 [8] | MIC50 (Staphylococcus aureus [9]) | MIC90 (Staphylococcus aureus [9]) | MIC50 (Staphylococcus aureus [10]) | MIC90 (Staphylococcus aureus [10]) | MIC50 (Enterococcus faecium [11]) | MIC90 (Enterococcus faecium [11]) | MIC90 (Parvimonas micra) | MIC50 (Enterococcus faecalis [13]) | MIC90 (Enterococcus faecalis [13]) | MIC90 [3] | MIC90 (Streptococcus agalactiae) | MIC50 (Enterococcus faecalis [14])
4 µg/mL: MIC90 (Phocaeicola vulgatus) | MIC50 (Bacteroides fragilis) | MIC90 (Bacteroides fragilis) | MIC90 (Prevotella sp.) | MIC90 (Moraxella catarrhalis)
16 µg/mL: MIC90 (Haemophilus influenzae)

CN[C@H](CC(C)C)C(=O)N[C@H]1C(=O)N[C@@H](CC(N)=O)C(=O)N[C@H]2C(=O)N[C@H]3C(=O)N[C@H](C(=O)N[C@H](C(=O)O)c4cc(O)cc(O)c4-c4cc3ccc4O)[C@H](O)c3ccc(c(Cl)c3)Oc3cc2cc(c3O[C@@H]2O[C@H](CO)[C@@H](O)[C@H](O)[C@H]2O[C@H]2C[C@](C)(N)[C@H](O)[C@H](C)O2)Oc2ccc(cc2Cl)[C@H]1O [VANCOMYCIN]
1 µg/mL: MIC50 (Staphylococcus aureus [6]) | MIC90 (Staphylococcus aureus [6]) | MIC50 (Enterococcus faecium [7]) | MIC90 (Enterococcus faecium [7]) | MIC50 (Staphylococcus aureus [10]) | MIC90 (Staphylococcus aureus [10]) | MIC50 (Enterococcus faecalis [14])
4 µg/mL: MIC50 (Staphylococcus aureus [9]) | MIC90 (Staphylococcus aureus [9])
> 32 µg/mL: MIC50 (Enterococcus faecium [11]) | MIC90 (Enterococcus faecium [11]) | MIC50 (Enterococcus faecalis [13]) | MIC90 (Enterococcus faecalis [13])
0.5 µg/mL: MIC50 (Streptococcus pyogenes) | MIC90 (Streptococcus pyogenes) | MIC90 (Streptococcus pneumoniae [4]) | MIC90 (Streptococcus pneumoniae [12]) | MIC50 (Streptococcus agalactiae) | MIC90 (Streptococcus agalactiae) | MIC90 (Streptococcus pneumoniae [15])
2 µg/mL: MIC50 [5] | MIC90 [5] | MIC50 [8] | MIC90 [8] | MIC90 (Enterococcus faecalis [14])
0.25 µg/mL: MIC50 (Streptococcus pneumoniae [4]) | MIC (Streptococcus pneumoniae [12]) | MIC50 (Streptococcus pneumoniae [12]) | MIC50 (Streptococcus pneumoniae [15])

C[C@@H](O)[C@H]1C(=O)N2C(C(=O)O)=C(SCCNC=N)C[C@H]12 [IMIPENEM ANHYDROUS]
≤ 0.06 µg/mL: MIC50 (Prevotella sp.)
0.12 µg/mL: MIC50 (Clostridium perfringens) | MIC (Bacteroides fragilis) | MIC50 (Bacteroides fragilis)
0.25 µg/mL: MIC (Phocaeicola vulgatus) | MIC50 (Phocaeicola vulgatus) | MIC50 (Bacteroides ovatus)
< 0.03 µg/mL: MIC50 [1]
0.5 µg/mL: MIC90 (Clostridium perfringens) | MIC90 (Phocaeicola vulgatus) | MIC90 (Bacteroides fragilis) | MIC90 (Bacteroides ovatus) | MIC50 [2]
≤ 0.03 µg/mL: MIC [1] | MIC (Parvimonas micra) | MIC50 (Parvimonas micra) | MIC90 (Parvimonas micra)
0.06 µg/mL: MIC90 [1] | MIC50 [3]
1 µg/mL: MIC90 (Prevotella sp.) | MIC90 [2] | MIC90 [3]

Cc1onc(-c2ccccc2)c1C(=O)N[C@@H]1C(=O)N2[C@@H]1SC(C)(C)[C@@H]2C(=O)O [OXACILLIN]
0.5 µg/mL: MIC90 (Staphylococcus aureus [6])
0.25 µg/mL: MIC50 (Staphylococcus aureus [6]) | MIC90 [8]
32 µg/mL: MIC50 (Staphylococcus aureus [9]) | MIC90 (Staphylococcus aureus [9]) | MIC50 (Staphylococcus aureus [10]) | MIC90 (Staphylococcus aureus [10])
0.12 µg/mL: MIC50 [8]
> 32 µg/mL: MIC90 [5]
16 µg/mL: MIC50 [5]

CC(=O)NC[C@H]1CN(c2ccc(N3CCOCC3)c(F)c2)C(=O)O1 [LINEZOLID]
2 µg/mL: MIC90 (Streptococcus pyogenes) | MIC90 [1] | MIC50 (Clostridium perfringens) | MIC90 [5] | MIC50 (Staphylococcus aureus [6]) | MIC50 (Enterococcus faecium [7]) | MIC (Phocaeicola vulgatus) | MIC50 (Phocaeicola vulgatus) | MIC90 [8] | MIC50 (Staphylococcus aureus [9]) | MIC50 (Staphylococcus aureus [10]) | MIC50 (Enterococcus faecium [11]) | MIC90 (Enterococcus faecium [11]) | MIC90 (Parvimonas micra) | MIC50 (Prevotella sp.) | MIC50 (Enterococcus faecalis [13]) | MIC90 (Enterococcus faecalis [13]) | MIC90 [3] | MIC50 (Streptococcus agalactiae) | MIC90 (Streptococcus agalactiae) | MIC50 (Enterococcus faecalis [14]) | MIC90 (Enterococcus faecalis [14])
8 µg/mL: MIC50 (Bacteroides ovatus) | MIC90 (Bacteroides ovatus) | MIC90 [2] | MIC50 (Moraxella catarrhalis) | MIC90 (Moraxella catarrhalis)
16 µg/mL: MIC50 (Haemophilus influenzae)
4 µg/mL: MIC90 (Clostridium perfringens) | MIC90 (Staphylococcus aureus [6]) | MIC90 (Enterococcus faecium [7]) | MIC90 (Phocaeicola vulgatus) | MIC (Bacteroides fragilis) | MIC50 (Bacteroides fragilis) | MIC90 (Bacteroides fragilis) | MIC90 (Staphylococcus aureus [9]) | MIC90 (Staphylococcus aureus [10]) | MIC90 (Prevotella sp.) | MIC [2] | MIC50 [2]
1 µg/mL: MIC50 (Streptococcus pyogenes) | MIC50 [1] | MIC50 (Streptococcus pneumoniae [4]) | MIC90 (Streptococcus pneumoniae [4]) | MIC50 [5] | MIC50 [8] | MIC50 (Streptococcus pneumoniae [12]) | MIC90 (Streptococcus pneumoniae [12]) | MIC50 (Parvimonas micra) | MIC50 [3] | MIC50 (Streptococcus pneumoniae [15]) | MIC90 (Streptococcus pneumoniae [15])
32 µg/mL: MIC90 (Haemophilus influenzae)
